Source: PubChem (Johns Hopkins Ion Channel Center)
KCNQ1 block = human KCNQ1 channel inhibition. P51787. CHO-K1 KCNQ1, FluxOR thallium flux fluorescence; stronger effect = higher value. B-score at 10 µM. 310,000 tested, 1.3% active;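 active = compounds whose thallium flux B-score, printed positive for inhibition, exceeds three library SD while starting fluorescence stays within three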;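 note: channel opened by potassium depolarization with thallium stimulus after 20 min compound exposure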
KCNK9 inh = human KCNK9 channel inhibition. B-score at 10 µM. 310,000 tested, 1.2% active. HEK293 KCNK9, FluxOR thallium flux fluorescence; stronger effect = lower value. Q9NPC2;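 active = ratio B-score over 3 SD below the library mean, with starting fluorescence within 5 SD of its mean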;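 note: negative B-score means less thallium flux so channel inhibition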
hERG protect = shields human hERG channel from block by proarrhythmic agents. Q12809. CHO-hERG, FluxOR thallium flux, dofetilide IC70 present. activation (rescue from dofetilide block), less the hit threshold, % at 10 µM. 310,000 tested, 0.51% active;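 active = activation above the mean of controls blocked by dofetilide plus 5 SD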;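 note: thallium influx through hERG after potassium depolarization seen as dye fluorescence rise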
KCNK3 block = human KCNK3 channel inhibition, primary screen; O14649; AID 602410; B-score at 10 µM; 340,000 tested, 0.84% active; CHO-KCNK3 thallium flux, FluxOR fluorescence; stronger effect = lower value;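 active = B-score under library mean minus 4 SD, starting fluorescence ratio at most library mean plus 5 SD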;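 note: more negative B-score means stronger inhibition of thallium flux through KCNK3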
KCNQ1 pot = potentiators or activators of human KCNQ1 potassium channel; AID 2648; B-score at 10 µM; CHO-K1 KCNQ1, thallium flux FluxOR fluorescence; stronger effect = higher value; P51787; 310,000 tested, 0.35% active;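 active = fluorescence ratio B-score, a plate-corrected score, at least three library SD, with initial intensity B-score within 5 SD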
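assay system = KCNQ1-transfected CHO-K1 cells | medium = assay buffer with matched DMSO | probe or stimulus = depolarizing K+/Tl+ stimulus, K2SO4 and Tl2SO4 each 12.5 mM in 5x stock | dosing = single dose | incubation = dye 90 min, compound 20 min, room temperature | detection = kinetic FluxOR fluorescence, 10 s baseline plus 110 s post-stimulus | evaluation = ratio B score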
Kir21 inh = inhibitors of mouse Kir2.1 inward-rectifier potassium channel; P35561; HEK293-Kir2.1, FluxOR thallium flux fluorescence; stronger effect = lower value; B-score at 10 µM; 310,000 tested, 0.85% active;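 active = fluorescence ratio B-score at or below minus 3 SD of library scores, with starting-brightness B-score within 2 SD, cut at about -4.2 in these data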;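 note: channel flux triggered by added potassium and thallium sulfate stimulus; B-score of peak minus minimum fluorescence over baseline after thallium stimulus; more negative B-score means stronger Kir2.1 block with less thallium influx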
Target sequence (P35561 whole entry, looked up): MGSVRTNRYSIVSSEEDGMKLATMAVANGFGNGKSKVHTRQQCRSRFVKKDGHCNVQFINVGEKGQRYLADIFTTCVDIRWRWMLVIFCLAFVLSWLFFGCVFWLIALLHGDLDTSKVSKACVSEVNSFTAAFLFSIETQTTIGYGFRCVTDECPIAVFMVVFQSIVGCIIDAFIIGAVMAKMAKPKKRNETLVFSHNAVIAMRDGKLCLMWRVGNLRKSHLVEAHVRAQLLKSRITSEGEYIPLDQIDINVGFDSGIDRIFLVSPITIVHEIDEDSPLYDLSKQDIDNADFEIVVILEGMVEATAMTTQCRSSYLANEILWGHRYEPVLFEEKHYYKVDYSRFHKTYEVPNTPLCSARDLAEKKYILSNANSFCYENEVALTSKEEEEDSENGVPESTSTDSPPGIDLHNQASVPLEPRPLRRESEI
KCNK9 inh conf = human KCNK9 inhibitor confirmation; HEK293 KCNK9 cells, FluxOR thallium flux fluorescence; 4,900 tested, 43% active; AID 492992; shares compounds with KCNK9 inh; inhibition, % at 10 µM;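 active = thallium signal inhibited by more than 5 SD of the compound-free buffer control wells, on both duplicate plates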;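 note: 0% = assay buffer control wells without compound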
Kir2-1 spec = mouse Kir2.1 off-target activity of KCNK9 modulators | inhibition, % at 10 µM | Kir2.1 cells, FluxOR thallium flux fluorescence | shares compounds with KCNK9 inh | 4,900 tested, 4% active;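 active = thallium signal drop more than 5 SD beyond the mean of the no-compound control wells, seen in both duplicate plates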;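 note: signal is fluorescence rise after thallium addition divided by baseline fluorescence; plate controls were assay buffer only for no effect and full block by chlorpromazine control for full effect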
KCNK9 uninduced = second check of KCNK9 modulator effects in non-induced HEK293 cells. 4,900 tested, 40% active. inhibition, % at 10 µM. shares compounds with KCNK9 inh. FluxOR thallium flux. AID 492997;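 active = thallium signal drop beyond 5 SD of the untreated control mean, on both duplicate plates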;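 note: plate controls were buffer only IC0 wells for no effect and SID17386958 at its maximal inhibitory level for full effect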
KCNK3 confirm = confirmation of human KCNK3 two-pore domain potassium channel inhibitors. CHO-KCNK3 thallium flux, FluxOR fluorescence; 0% buffer, 100% carvedilol maximal block. shares compounds with KCNK3 block. 2,400 tested, 99% active. ratio percent of control, % at 10 µM;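 active = ratio percent of control, averaged over triplicates, above buffer control mean plus 5 SD, cut at about 64% in these data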;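 note: ratio is the fluorescence rise from min to max over baseline after thallium stimulus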
KCNK3 uninduced = activity in cells without induced KCNK3 expression; shares compounds with KCNK3 block; AID 651747; 2,400 tested, 40% active; thallium flux ratio (lower = more inhibition) at 10 µM; non-induced KCNK3 parental cells, FluxOR thallium flux; stronger effect = lower value;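 active = thallium flux ratio, averaged over three wells, more than 5 SD below the buffer control mean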;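 note: host cells are CHO cells without KCNK3 induction; ratio is peak minus trough fluorescence over baseline then normalized to buffer controls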
Numbers without * were called inactive; i = inactive; / = no result given. Rows were chosen to be rich in hits. Some 3.8% of all compounds tested hit in one or more screens of this group.

SMILES	KCNQ1 block	KCNK9 inh	hERG protect	KCNK3 block	KCNQ1 pot	Kir21 inh	KCNK9 inh conf	Kir2-1 spec	KCNK9 uninduced	others
O=C(CN1CC=C(c2ccccc2)CC1)NC(=O)NC1CCCCC1	i	i	-9	i	i	-1.5	i	i	i
COc1ccc(N=Cc2c(O)n(Cc3ccccc3)c(=S)[nH]c2=O)c(OC)c1	6*	i	-15	-8.7*	i	0.5	/	/	/	KCNK3 confirm=151*;KCNK3 uninduced=i
O=C(NC1CN2CCC1CC2)c1cc(Cl)c([N+](=O)[O-])c2nc[nH]c12 (configuration not stated)	i	i	-11	i	i	0.09	/	/	/
OC[C@@H](O)CCl	i	i	-4	/	i	0.52	/	/	/
Cc1ccccc1CN1CCCN(Cc2ccc(Cl)cc2)S1(=O)=O	i	-21*	-3	i	i	-0.16	72%*	i	38%*	KCNK3 confirm=119*;KCNK3 uninduced=i
Nc1ccc(S(=O)(=O)N2CCCCC2c2cccnc2)cc1 (configuration not stated)	i	i	-3	i	i	-1.4	/	/	/
CN1CCC(N(C)c2ccc(C(N)=O)cc2[N+](=O)[O-])CC1	i	i	-1	i	i	-0.12	/	/	/
CCC(C(=O)N1CCC2(CC1)OCCO2)n1c2ccccc2c2nc(=O)cc(C)n21 (configuration not stated)	i	i	-7	-10*	i	0.44	/	/	/	KCNK3 confirm=90*;KCNK3 uninduced=i
COc1cccc(C2CC3C(=O)C=CC2N3Cc2ccccc2)c1 (configuration not stated)	i	i	-11	i	i	-3	i	i	i
CCCCN1CCC(O)(c2ccccc2)C(C(=O)c2ccccc2)C1 (configuration not stated)	i	i	-12	i	i	-2.3	i	i	i
CN1CCCN(C(=O)COc2ccccc2Br)CC1	i	i	-7	i	i	0.04	/	/	/
CCN(CC)C(=O)c1ccc(NC(=O)Nc2ccccc2F)cc1	i	i	-9	-9.1*	i	-1.7	/	/	/	KCNK3 confirm=85*;KCNK3 uninduced=0.16*
COC(=O)C1=C(c2cc3ccccc3s2)C[C@@H]2CC[C@H]1N2C(=O)N1CCC(C)CC1	i	i	-11	i	i	-0.9	i	i	i
COC1=CC2[C@@H]3Cc4ccc(OC)c(O)c4[C@]2(CCN3C)CC1=O (some centres not stated)	/	/	/	i	/	/	/	/	/
C[n+]1c(-c2ccccc2)c2cc(N)ccc2c2ccc(N)cc21	i	i	-10	i	i	0.6	/	/	/
CC1=Nc2ccccc2/C1=C/c1c(O)[nH]c(=O)[nH]c1=O	i	i	-2	i	i	0.48	/	/	/
Cc1ccccc1N1CCN(C2CCCN(C(=O)COc3ccccc3)C2)CC1 (configuration not stated)	i	i	-12	i	i	0	i	i	i
CCCCCn1c(=O)c(C(=O)Nc2ccccc2N)c(O)c2ccccc21	i	i	-1	i	i	1.9	/	/	/
CCN(CC)S(=O)(=O)c1cccc(N=Nc2c(O)n(CC)c(=S)n(CC)c2=O)c1	i	-6.8*	-20	-12*	i	-0.24	/	/	/	KCNK3 confirm=117*;KCNK3 uninduced=i
Cc1ccc2cc(CNCCc3ccccc3C)c(=O)[nH]c2c1	i	i	-17	i	i	-0.84	/	/	/
Cc1ccc(-c2cc(-c3ccccc3)cc(-c3ccccc3)[n+]2-c2ccccc2)cc1	i	-9.2*	-46	i	i	-9.7*	75%*	79%*	34%*
Clc1ccc(Cn2ccnc2)cn1	i	i	-11	i	i	-0.02	/	/	/
Cc1cc(=O)oc2cc(OCC(=O)N3CCC(C(=O)O)(c4ccccc4)CC3)ccc12	i	i	-6	i	i	0.59	/	/	/
C=CC[C@@H](CC/C=C/C=C/CC/C=C\[C@@H]1CSC([C@@H]2C[C@@H]2C)=N1)OC	/	/	/	i	/	/	/	/	/
Nc1ccc(CCN2CCN(c3cccc(C(F)(F)F)c3)CC2)cc1	i	i	-5	i	i	0.23	i	i	i
SMILES	KCNQ1 block	KCNK9 inh	hERG protect	KCNK3 block	KCNQ1 pot	Kir21 inh	KCNK9 inh conf	Kir2-1 spec	KCNK9 uninduced	others
COC(=O)c1ccc(COc2cc(C)cc3oc(=O)c4c(c23)CCCC4)o1	i	-13*	-4	-9.1*	i	1.8	26%*	i	i	KCNK3 confirm=100*;KCNK3 uninduced=i
COc1ccccc1[As](=O)(O)CC(O)COc1ccc(Cl)cc1Cl (configuration not stated)	i	i	-4	/	i	0.09	/	/	/
CCOc1ccccc1CN1CCCC(C(=O)c2cc(F)ccc2F)C1 (configuration not stated)	i	i	-1	i	i	-0.09	i	i	i
COc1ccccc1CN1CCCC(C(=O)c2ccccc2SC)C1 (configuration not stated)	i	i	-6	i	i	-0.04	i	i	i
O=S1(=O)N(Cc2ccc(F)cc2)CCCN1Cc1ccccc1Cl	i	-8.3*	-4	-12*	i	-0.17	74%*	i	42%*	KCNK3 confirm=125*;KCNK3 uninduced=0.14*
Cc1nn(Cc2ccccc2Cl)c(Cl)c1C(=O)OCC(=O)NC(=O)NC1CCCCC1	i	i	-8	i	i	0.91	i	i	i
CC1(C(=O)O)CC12c1ccccc1-c1ccccc12 (configuration not stated)	/	/	/	i	/	/	/	/	/
COc1ccc(CNC(=O)CCC(=O)N2C[C@H]3C[C@H](C2)c2cccc(=O)n2C3)cc1	i	i	-3	i	i	0.34	/	/	/
Clc1ccc(C(Cn2ccnc2)OCc2csc3c(Cl)cccc23)c(Cl)c1 (configuration not stated)	/	/	/	-12*	/	/	/	/	/	KCNK3 confirm=105*;KCNK3 uninduced=0.16*
COc1ccc(OC)c(NP(=O)(Oc2ccc(Cl)cc2)Oc2ccc(Cl)cc2)c1	i	-11*	-6	i	i	-0.14	76%*	i	44%*
